Source: ChEMBL document CHEMBL1123757, “Selective thromboxane synthetase inhibitors and antihypertensive agents. New derivatives of 4-hydrazino-5H-pyridazino[4,5-b]indole, 4-hydrazinopyridazino[4,5-a]indole, and related compounds” (J Med Chem, 1987)

Experiments:
Rattus norvegicus [1] = test: Antihypertensive activity in spontaneously hypertensive rats (SHR) measured by percentage fall in arterial pressure (AP) at 5 mg/kg administered perorally at 1 h; type: functional, Artery; details: route oral
Procedure, shortened: (§1)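 Oral dosing at 2.5 mL/kg to unanesthetized male and female Okamoto-strain SHR (8 weeks old, 300–350 g, systolic pressure ≥190 mmHg, heart rate 400–650 beats/min), five per dose. Vehicle was normal saline or saline with 0.2% (carboxymethyl)cellulose and 1.0% Tween 80. AP measured on the tail by mechanical transduction at set times; expressed as percentage fall from control.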

Rattus norvegicus [2] = test: Antihypertensive activity in spontaneously hypertensive rats (SHR) measured by percentage fall in arterial pressure (AP) at 5 mg/kg administered intraperitoneally at 5 h; type: functional, Artery; details: route intraperitoneal
Procedure, shortened: (§2)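 Unanesthetized Okamoto-strain SHR, male and female, 8 weeks old, 300–350 g, systolic pressure ≥190 mmHg, heart rate 400–650 beats/min; five animals per dose. Given ip at 2.5 mL/kg, dissolved or suspended in normal saline or saline with 0.2% (carboxymethyl)cellulose and 1.0% Tween 80. Tail AP and CR recorded by mechanical transduction at set times; reported as percentage fall from control.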

Rattus norvegicus [3] = test: Percent fall in systolic blood pressure, directly measured on carotid (iv on the jugular vein) of spontaneously hypertensive rats at 1 mg/kg after 5 minutes; type: functional, Artery
Procedure, shortened: (§3)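 Anesthetized (sodium pentobarbital, 70 mg/kg) male and female Okamoto SHR, 8 weeks old, 300–350 g. Given iv into the jugular vein in normal saline. Arterial pressure and cardiac rhythm are recorded directly from the carotid by polygraph at set times after dosing. Each is expressed as percent change from the pre-dose control value.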

Rattus norvegicus [4] = test: Antihypertensive activity in spontaneously hypertensive rats (SHR) measured by percentage fall in arterial pressure (AP) at 5 mg/kg administered intraperitoneally at 3 h; type: functional, Artery; details: route intraperitoneal; procedure, shortened: as §2
Rattus norvegicus [5] = test: Antihypertensive activity in spontaneously hypertensive rats (SHR) measured by percentage fall in arterial pressure (AP) at 25 mg/kg administered perorally at 3 h; type: functional, Artery; details: route oral; procedure, shortened: as §1
Rattus norvegicus [6] = test: Antihypertensive activity in spontaneously hypertensive rats (SHR) measured by percentage fall in arterial pressure (AP) at 5 mg/kg administered intraperitoneally at 1 h; type: functional, Artery; details: route intraperitoneal; procedure, shortened: as §2
Rattus norvegicus [7] = test: Antihypertensive activity in spontaneously hypertensive rats (SHR) measured by percentage fall in arterial pressure (AP) at 5 mg/kg administered intraperitoneally at 24 h; type: functional, Artery; details: route intraperitoneal; procedure, shortened: as §2
Rattus norvegicus [8] = test: Antihypertensive activity in spontaneously hypertensive rats (SHR) measured by percentage fall in cardiac rhythm (CR) at 1 mg/kg administered intraperitoneally at 5 h; type: functional, Heart; details: route intraperitoneal; procedure, shortened: as §2
Rattus norvegicus [9] = test: Percent fall in systolic blood pressure, directly measured on carotid (iv on the jugular vein) of spontaneously hypertensive rats at 1 mg/kg after 75 minutes; type: functional, Artery; procedure, shortened: as §3
Rattus norvegicus [10] = test: Antihypertensive activity in spontaneously hypertensive rats (SHR) measured by percentage fall in cardiac rhythm (CR) at 25 mg/kg administered perorally at 1 h; type: functional, Heart; details: route oral
Procedure, shortened: (§4)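 Conscious SHR (Okamoto strain), 8 weeks old, male and female, 300–350 g, systolic BP ≥190 mmHg, CR 400–650 beats/min. Given ip or po at 2.5 mL/kg in normal saline or saline with 0.2% (carboxymethyl)cellulose and 1.0% Tween 80. Tail AP and CR recorded by mechanical transduction at 1, 3, 5 and 24 h, five animals per dose. Effect expressed as % fall versus control.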

Rattus norvegicus [11] = test: Antihypertensive activity in spontaneously hypertensive rats (SHR) measured by percentage fall in cardiac rhythm (CR) at 1 mg/kg administered intraperitoneally at 1 h; type: functional, Heart; details: route intraperitoneal; procedure, shortened: as §2
Rattus norvegicus [12] = test: Antihypertensive activity in spontaneously hypertensive rats (SHR) measured by percentage fall in arterial pressure (AP) at 25 mg/kg administered intraperitoneally at 24 h; type: functional, Artery; details: route intraperitoneal; procedure, shortened: as §2
Rattus norvegicus [13] = test: Percent fall in systolic blood pressure, directly measured on carotid (iv on the jugular vein) of spontaneously hypertensive rats at 1 mg/kg after 30 minutes; type: functional, Artery; procedure, shortened: as §3
Rattus norvegicus [14] = test: Antihypertensive activity in spontaneously hypertensive rats (SHR) measured by percentage fall in cardiac rhythm (CR) at 1 mg/kg administered intraperitoneally at 24 h; type: functional, Heart; details: route intraperitoneal; procedure, shortened: as §2
Rattus norvegicus [15] = test: Percent fall in systolic blood pressure, directly measured on carotid (iv on the jugular vein) of spontaneously hypertensive rats at 1 mg/kg after 15 minutes; type: functional, Artery; procedure, shortened: as §3
Rattus norvegicus [16] = test: Antihypertensive activity in spontaneously hypertensive rats (SHR) measured by percentage fall in cardiac rhythm (CR) at 1 mg/kg administered intraperitoneally at 3 h; type: functional, Heart; details: route intraperitoneal; procedure, shortened: as §2
Rattus norvegicus [17] = test: Antihypertensive activity in spontaneously hypertensive rats (SHR) measured by percentage fall in arterial pressure (AP) at 25 mg/kg administered intraperitoneally at 5 h; type: functional, Artery; details: route intraperitoneal; procedure, shortened: as §2
Rattus norvegicus [18] = test: Antihypertensive activity in spontaneously hypertensive rats (SHR) measured by percentage fall in cardiac rhythm (CR) at 5 mg/kg administered perorally at 1 h; type: functional, Heart; details: route oral; procedure, shortened: as §4
Rattus norvegicus [19] = test: Antihypertensive activity in spontaneously hypertensive rats (SHR) measured by percentage fall in cardiac rhythm (CR) at 25 mg/kg administered intraperitoneally at 24 h; type: functional, Heart; details: route intraperitoneal; procedure, shortened: as §2
Rattus norvegicus [20] = test: Percent fall in systolic blood pressure, directly measured on carotid (iv on the jugular vein) of spontaneously hypertensive rats at 1 mg/kg after 10 minutes; type: functional, Artery; procedure, shortened: as §3
Rattus norvegicus [21] = test: Antihypertensive activity in spontaneously hypertensive rats (SHR) measured by percentage fall in cardiac rhythm (CR) at 5 mg/kg administered intraperitoneally at 5 h; type: functional, Heart; details: route intraperitoneal; procedure, shortened: as §4
Rattus norvegicus [22] = test: Antihypertensive activity in spontaneously hypertensive rats (SHR) measured by percentage fall in arterial pressure (AP) at 1 mg/kg administered intraperitoneally at 1 h; type: functional, Artery; details: route intraperitoneal; procedure, shortened: as §2
Rattus norvegicus [23] = test: Percent fall in systolic blood pressure, directly measured on carotid (iv on the jugular vein) of spontaneously hypertensive rats at 1 mg/kg after 60 minutes; type: functional, Artery; procedure, shortened: as §3
Rattus norvegicus [24] = test: Percent fall in systolic blood pressure, directly measured on carotid (iv on the jugular vein) of spontaneously hypertensive rats at 1 mg/kg after 45 minutes; type: functional, Artery; procedure, shortened: as §3
Rattus norvegicus [25] = test: Antihypertensive activity in spontaneously hypertensive rats (SHR) measured by percentage fall in arterial pressure (AP) at 25 mg/kg administered intraperitoneally at 3 h; type: functional, Artery; details: route intraperitoneal; procedure, shortened: as §2
Rattus norvegicus [26] = test: Antihypertensive activity in spontaneously hypertensive rats (SHR) measured by percentage fall in arterial pressure (AP) at 25 mg/kg administered perorally at 1 h; type: functional, Artery; details: route oral; procedure, shortened: as §1
Rattus norvegicus [27] = test: Antihypertensive activity in spontaneously hypertensive rats (SHR) measured by percentage fall in arterial pressure (AP) at 1 mg/kg administered intraperitoneally at 3 h; type: functional, Artery; details: route intraperitoneal; procedure, shortened: as §2
Rattus norvegicus [28] = test: Antihypertensive activity in spontaneously hypertensive rats (SHR) measured by percentage fall in arterial pressure (AP) at 5 mg/kg administered perorally at 3 h; type: functional, Artery; details: route oral; procedure, shortened: as §1
Rattus norvegicus [29] = test: Percent fall in systolic blood pressure, directly measured on carotid (iv on the jugular vein) of spontaneously hypertensive rats at 1 mg/kg after 90 minutes; type: functional, Artery; procedure, shortened: as §3
Rattus norvegicus [30] = test: Antihypertensive activity in spontaneously hypertensive rats (SHR) measured by percentage fall in cardiac rhythm (CR) at 25 mg/kg administered intraperitoneally at 5 h; type: functional, Heart; details: route intraperitoneal; procedure, shortened: as §4
Rattus norvegicus [31] = test: Antihypertensive activity in spontaneously hypertensive rats (SHR) measured by percentage fall in cardiac rhythm (CR) at 25 mg/kg administered intraperitoneally at 3 h; type: functional, Heart; details: route intraperitoneal; procedure, shortened: as §2
Homo sapiens [32] = organism: Homo sapiens; test: In vitro inhibition of platelet aggregation induced by ADP-II (PRP incubated for 5 minutes at 37 degree C) at 10e-5 M; type: functional
Procedure, shortened: (§5)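 Human venous blood anticoagulated with 3.8% sodium citrate (1:9). PRP from centrifugation at 800 rpm for 10 min at room temperature. Count adjusted with PPP to […]. Compound in saline with 10% ethylene glycol is added to PRP and incubated at 37 °C before the agonist. Agonists: ADP 2×10^-5 M, AA 0.6 mM, PGH2 2.8 μM, adrenaline 0.6 μM. Born absorbance aggregometry; n = 5.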

Rattus norvegicus [33] = test: Antihypertensive activity in spontaneously hypertensive rats (SHR) measured by percentage fall in arterial pressure (AP) at 25 mg/kg administered intraperitoneally at 1 h; type: functional, Artery; details: route intraperitoneal; procedure, shortened: as §2
Homo sapiens [34] = organism: Homo sapiens; test: In vitro inhibition of platelet aggregation induced by ADP-II (PRP incubated for 60 minutes at 37 degree C) at 10e-5 M; type: functional; details: 1 h; procedure, shortened: as §5
Rattus norvegicus [35] = test: Antihypertensive activity in spontaneously hypertensive rats (SHR) measured by percentage fall in arterial pressure (AP) at 25 mg/kg administered perorally at 5 h; type: functional, Artery; details: route oral; procedure, shortened: as §1
Rattus norvegicus [36] = test: Antihypertensive activity in spontaneously hypertensive rats (SHR) measured by percentage fall in cardiac rhythm (CR) at 25 mg/kg administered perorally at 5 h; type: functional, Heart; details: route oral; procedure, shortened: as §4
Rattus norvegicus [37] = test: Antihypertensive activity in spontaneously hypertensive rats (SHR) measured by percentage fall in cardiac rhythm (CR) at 25 mg/kg administered intraperitoneally at 1 h; type: functional, Heart; details: route intraperitoneal; procedure, shortened: as §2
Rattus norvegicus [38] = test: Antihypertensive activity in spontaneously hypertensive rats (SHR) measured by percentage fall in cardiac rhythm (CR) at 5 mg/kg administered intraperitoneally at 3 h; type: functional, Heart; details: route intraperitoneal; procedure, shortened: as §4
Rattus norvegicus [39] = test: Antihypertensive activity in spontaneously hypertensive rats (SHR) measured by percentage fall in cardiac rhythm (CR) at 5 mg/kg administered intraperitoneally at 1 h; type: functional, Heart; details: route intraperitoneal; procedure, shortened: as §4
Rattus norvegicus [40] = test: Antihypertensive activity in spontaneously hypertensive rats (SHR) measured by percentage fall in cardiac rhythm (CR) at 5 mg/kg administered intraperitoneally at 24 h; type: functional, Heart; details: route intraperitoneal; procedure, shortened: as §4
Rattus norvegicus [41] = test: Antihypertensive activity in spontaneously hypertensive rats (SHR) measured by percentage fall in cardiac rhythm (CR) at 25 mg/kg administered perorally at 3 h; type: functional, Heart; details: route oral; procedure, shortened: as §4

| SMILES | Decrease in AP (Rattus norvegicus [2]) [%] | Decrease in AP (Rattus norvegicus [4]) [%] | Decrease in AP (Rattus norvegicus [5]) [%] | Decrease in AP (Rattus norvegicus [6]) [%] | Decrease in AP (Rattus norvegicus [7]) [%] | Decrease in CR (Rattus norvegicus [8]) [%] | Decrease in CR (Rattus norvegicus [10]) [%] | Decrease in CR (Rattus norvegicus [11]) [%] | Decrease in AP (Rattus norvegicus [12]) [%] | Decrease in CR (Rattus norvegicus [16]) [%] | Decrease in AP (Rattus norvegicus [17]) [%] | Decrease in CR (Rattus norvegicus [19]) [%] | Decrease in CR (Rattus norvegicus [21]) [%] | Decrease in AP (Rattus norvegicus [25]) [%] | Decrease in AP (Rattus norvegicus [26]) [%] | Decrease in AP (Rattus norvegicus [27]) [%] | Decrease in CR (Rattus norvegicus [30]) [%] | Decrease in CR (Rattus norvegicus [31]) [%] | Decrease in AP (Rattus norvegicus [33]) [%] | other results |
| --- | --- | --- | --- | --- | --- | --- | --- | --- | --- | --- | --- | --- | --- | --- | --- | --- | --- | --- | --- | --- |
| CCOc1ccc2[nH]c3c(NN)nncc3c2c1.Cl | 32 | 37 | 5 | 59 | 12 | -10 | 11 | 6 | 34 | -5 | 51 | -11 | -7 | 57 | 16 | 10 | -20 | -17 | 57 | Decrease in AP (Rattus norvegicus [1]): 15%; Decrease in blood pressure (Rattus norvegicus [3]): 16%; Decrease in blood pressure (Rattus norvegicus [9]): 32%; Decrease in blood pressure (Rattus norvegicus [13]): 32%; Decrease in CR (Rattus norvegicus [14]): 10%; Decrease in blood pressure (Rattus norvegicus [15]): 20%; Decrease in CR (Rattus norvegicus [18]): -11%; Decrease in blood pressure (Rattus norvegicus [20]): 18%; Decrease in AP (Rattus norvegicus [22]): 29%; Decrease in blood pressure (Rattus norvegicus [23]): 41%; Decrease in blood pressure (Rattus norvegicus [24]): 36%; Decrease in AP (Rattus norvegicus [28]): 10%; Decrease in blood pressure (Rattus norvegicus [29]): 25%; inhibition at 10 µM (Homo sapiens [32]): 100%; inhibition at 10 µM (Homo sapiens [34]): 100% |
| Br.Br.NNc1[nH]ncc2c3cc(O)ccc3nc1-2 | 10 | 16 | 27 | 27 | 6 | 19 | 17 | 22 | 28 | 13 | 63 | 18 | 24 | 67 | 29 | -6 | 44 | 16 | 70 | Decrease in AP (Rattus norvegicus [35]): 8%; Decrease in CR (Rattus norvegicus [36]): 8%; Decrease in CR (Rattus norvegicus [37]): 19%; Decrease in CR (Rattus norvegicus [38]): 30%; Decrease in CR (Rattus norvegicus [39]): 64%; Decrease in CR (Rattus norvegicus [40]): 28%; Decrease in CR (Rattus norvegicus [41]): 24% |
